# pKd: −log10 of the molar value. Activity calls are given as the source filed them. No cut-off for these calls is given here.
# Key:
# [1] = target: T1, Galectin-1 (Homo sapiens, UniProt P09382); experiment: Inhibition of FITC-conjugated human Galectin-1binding to CD4+ cell surface glycans of gal1 -/- mouse after 30 mins by flow cytometry
# How it was run: (§1)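 Splenocytes from gal-1−/− mice, with RBCs lysed in ACK for 5 min on ice. Cells stained with lineage antibodies for 40 min on ice, then given FITC-gal-1 (0.1 or 0.2 μM; FITC:protein labeling ratio 10:1) with or without compound for 30 min on ice. Binding read by multiparameter flow cytometry gated on CD4+, CD8+ and CD31+ cells.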
# [2] = target: T1, Galectin-1; experiment: Inhibition of FITC-conjugated human Galectin-1binding to CD31+ endothelial cell surface glycans of gal1 -/- mouse at 20 uM after 30 mins by flow cytometry; how it was run: as §1
# [3] = target: T1, Galectin-1; experiment: Inhibition of FITC-conjugated human Galectin-1binding to CD4+ cell surface glycans of gal1 -/- mouse at 100 uM after 30 mins by flow cytometry; how it was run: as §1
# [4] = target: T1, Galectin-1; experiment: Inhibition of FITC-conjugated human Galectin-1binding to CD31+ endothelial cell surface glycans of gal1 -/- mouse after 30 mins by flow cytometry; how it was run: as §1
# [5] = target: T1, Galectin-1; experiment: Inhibition of FITC-conjugated human Galectin-1binding to CD8+ cell surface glycans of gal1 -/- mouse at 100 uM after 30 mins by flow cytometry; how it was run: as §1
# [6] = target: T1, Galectin-1; experiment: Inhibition of lactose binding to human [15N]-labelled Galectin-1 at molar ratio of 1:5 Gal1:compound by heteronuclear NMR spectroscopy analysis
# [7] = tested on: SK-HEP1; experiment: Cytotoxicity against human SKHEP1 cells assessed as cell viability by MTT assay; format: functional, cell-based
# How it was run: (§2)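 Cells grown as monolayers in RPMI with 10% FCS and 2 mM glutamine at 37 °C, 5% CO2, seeded at 2 × 10^3 cells/well. Then 72 h drug exposure and 48 h wash-out, followed by 0.4 mg/mL MTT for 4 h at 37 °C. Formazan dissolved in DMSO, absorbance read at 560 nm, and IC50 determined per cell line.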
# [8] = tested on: DU-145; experiment: Cytotoxicity against human DU145 cells assessed as cell viability by MTT assay; format: functional, cell-based; how it was run: as §2
# [9] = target: T1, Galectin-1; experiment: Inhibition of FITC-conjugated human Galectin-1binding to CD4+ cell surface glycans of gal1 -/- mouse at 20 uM after 30 mins by flow cytometry; how it was run: as §1
# [10] = target: T1, Galectin-1; experiment: Binding affinity to human [15N]-labelled Galectin-1 by heteronuclear NMR spectroscopy analysis
# How it was run: (§3)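 Uniformly 15N-labeled recombinant human gal-1 was expressed in E. coli BL21(DE3) and dissolved at 1 mg/mL in 20 mM potassium phosphate, pH 7.0, 50 μM EDTA, 95% H2O/5% D2O. Compound was titrated and followed by 1H-15N HSQC, reading resonance broadening and intensity changes. Averaged intensity change was plotted against free ligand, with bound ligand estimated from total gal-1 monomer (60 μM).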
# [11] = tested on: SQ20B; experiment: Cytotoxicity against human SQ20B cells assessed as cell viability by MTT assay; format: functional, cell-based; how it was run: as §2
# [12] = target: T1, Galectin-1; experiment: Inhibition of FITC-conjugated human Galectin-1binding to CD31+ endothelial cell surface glycans of gal1 -/- mouse at 100 uM after 30 mins by flow cytometry; how it was run: as §1
# [13] = target: T1, Galectin-1; experiment: Binding affinity to Galectin-1 in human Jurkat E6-1 cells surface glycans assessed as attenuation of agglutination at 20 uM by morphometric analysis; format: cell-based
# How it was run: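 Jurkat E6.1 cells (2 × 10^6 per 200 μL RPMI 1640) agglutinated with 1 μM gal-1 and incubated at 22 °C in medium alone or with 20 μM compound. Agglutination imaged by inverted phase microscopy, then digitally quantified by pixel-based morphometric analysis.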
# [14] = target: T1, Galectin-1; experiment: Binding affinity to human [15N]-labelled Galectin-1 at 60 uM by heteronuclear NMR spectroscopy analysis; how it was run: as §3
# [15] = tested on: COLO 205; experiment: Cytotoxicity against human COLO205-S cells assessed as cell viability by MTT assay; format: functional, cell-based; how it was run: as §2
# [16] = tested on: HT-29; experiment: Cytotoxicity against human HT-29 cells assessed as cell viability by MTT assay; format: functional, cell-based; how it was run: as §2
# [17] = target: T1, Galectin-1; experiment: Inhibition of FITC-conjugated human Galectin-1binding to CD8+ cell surface glycans of gal1 -/- mouse after 30 mins by flow cytometry; how it was run: as §1
# [18] = tested on: COLO 205; experiment: Cytotoxicity against human COLO205-R cells assessed as cell viability by MTT assay; format: functional, cell-based; how it was run: as §2
# [19] = target: T1, Galectin-1; experiment: Inhibition of FITC-conjugated human Galectin-1binding to CD8+ cell surface glycans of gal1 -/- mouse at 20 uM after 30 mins by flow cytometry; how it was run: as §1
# [20] = tested on: HEp-2; experiment: Cytotoxicity against human Hep2 cells assessed as cell viability by MTT assay; format: functional, cell-based; how it was run: as §2
# T1 sequence (P09382 whole entry): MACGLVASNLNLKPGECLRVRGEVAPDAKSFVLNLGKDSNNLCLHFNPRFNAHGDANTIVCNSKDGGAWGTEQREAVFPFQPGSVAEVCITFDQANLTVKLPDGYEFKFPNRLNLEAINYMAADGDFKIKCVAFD
smiles,measurement,setting,value
CN(C)CCNC(=O)COc1c2cccc1Cc1cccc(c1OCC(=O)NCCN(C)C)Cc1cccc(c1OCC(=O)NCCN(C)C)Cc1cccc(c1OCC(=O)NCCN(C)C)C2 [OTX-008],inhibition,[1],Dose-dependent effect
same,inhibition,[2],50%
same,inhibition,[3],100%
same,inhibition,[4],Dose-dependent effect
same,inhibition,[5],100%
same,inhibition,[6],Active
same,Activity,[7],Dose-dependent effect
same,Activity,[8],Dose-dependent effect
same,inhibition,[9],80%
same,pKd,[10],4.52
same,Activity,[11],Dose-dependent effect
same,inhibition,[12],70%
same,Activity,[13],80%
same,Activity,[14],50%
same,Activity,[15],Dose-dependent effect
same,Activity,[16],Dose-dependent effect
same,inhibition,[17],Dose-dependent effect
same,Activity,[18],Dose-dependent effect
same,inhibition,[19],80%
same,Activity,[20],Dose-dependent effect

# From ChEMBL document CHEMBL2086291, “Antitumor agent calixarene 0118 targets human galectin-1 as an allosteric inhibitor of carbohydrate binding” (J Med Chem, 2012)
